# CHOP inh – CHOP inhibition in unfolded protein response. inhibition, % at 10 µM. CHO-K1 CHOP-promoter luciferase, tunicamycin-induced, 15-18 h. AID 2732. actives 3.8% (n = 220,000);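 active means compounds that reduced the stress-induced luciferase reporter signal by more than about 70% of percent inhibition, limit read from the data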;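 further: 0% = tunicamycin plus vehicle and 100% = wells without tunicamycin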
# CHOP UPR activ – apoptotic UPR (CHOP) activation. AID 449763. actives 0.34% (n = 330,000). activation, % at 10 µM. CHO-CHOP luciferase reporter, luminescence; percent of tunicamycin response over DMSO baseline;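 active means at 10 µM dose, activation of 40% or more, normalized to positive control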;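 further: 100% = tunicamycin at 10 µg/mL and 0% = DMSO alone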
#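 Assay system: CHO-CHOP cells, stable luciferase reporter of PERK-eIF2a-CHOP signalling / Buffer or medium: F12 plus 10% serum / Compound dosing: one dose, 10 µM in 0.5% DMSO / Times: 6 h compound treatment, 37 °C / Technique: luciferase luminescence / Read-out: % reporter activation, DMSO baseline versus tunicamycin full activation / Benchmarks: tunicamycin and DMSO controls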
# UCH37 DUB inh – blocks the human deubiquitinase UCH37. Q9Y5K5. purified proteasome/UCH37, Ub-AMC cleavage fluorescence. inhibition, % (concentration not given with the values). actives 0.33% (n = 330,000). AID 588478;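 active means mean inhibition over replicate wells above about 20%, limit read from the data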;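 further: 0% = compound-free wells with enzyme and 100% = wells lacking proteasome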
# Target sequence (Q9Y5K5 whole entry, looked up): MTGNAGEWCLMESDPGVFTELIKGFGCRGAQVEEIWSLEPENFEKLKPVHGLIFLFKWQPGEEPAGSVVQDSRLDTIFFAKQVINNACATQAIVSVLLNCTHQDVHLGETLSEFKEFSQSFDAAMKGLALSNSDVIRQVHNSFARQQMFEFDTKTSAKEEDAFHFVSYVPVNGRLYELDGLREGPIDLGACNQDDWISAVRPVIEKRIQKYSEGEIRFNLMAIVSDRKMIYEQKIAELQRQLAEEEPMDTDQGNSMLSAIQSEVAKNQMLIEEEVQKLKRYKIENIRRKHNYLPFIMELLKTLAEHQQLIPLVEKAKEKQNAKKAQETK
#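 Schedule: 30 min plus 25 min, room temperature / Material: human UCH37 within purified proteasomes / Technique: AMC fluorescence intensity at 355/460 nm / Buffer or medium: pH 7.4 Tris-HCl (50 mM) with ovalbumin, ATP-MgCl2, DTT / Controls: wells without proteasome as full block, compound-free enzyme plus substrate as uninhibited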
# UPR XBP1 act – adaptive UPR (XBP1) activation; AID 463104; actives 0.33% (n = 330,000); CHO-XBP1 luciferase reporter, IRE1-XBP1 UPR activation, luminescence; percent of tunicamycin response, DMSO as zero; activation, % at 20 µM;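 active means versus positive control, 20 µM dose yields 30% or more activation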;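 further: 100% = tunicamycin at 10 µg/mL and 0% = DMSO only wells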
#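 assay system = CHO-XBP1 luciferase reporter cells | amount = 1000 cells/well | buffer or medium = F12 plus 10% FBS | compound dosing = single point, 20 µM final compound, 1% DMSO | incubation = 16-18 h cell attachment at 37 °C, then 6 h compound exposure | detection = Steady-Glo luminescence read | controls = tunicamycin 10 µg/mL and vehicle-only wells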
# Fh CTSL1 inh – cathepsin L1 inhibition, PFM18AAP counter-screen. recombinant F. hepatica cathepsin L1, Z-Leu-Arg-MCA fluorescence. inhibition, % at 5.96 µM. actives 0.49% (n = 300,000);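 active means inhibition above the mean of all tested compounds plus 3 SD, set per screening campaign, cut at about 17% in these data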;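 further: 0% = plate median of test compound wells and 100% = 1 µM Z-Phe-Ala-diazomethylketone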
# * marks the source's active call; other numbers are inactive results; i = inactive; · = not tested or not shown. Many of the other results were omitted from the sample, so hits are more common in it than they were.
SMILES,CHOP inh,CHOP UPR activ,UCH37 DUB inh,UPR XBP1 act,Fh CTSL1 inh
CNc1cc(CSC)nc(SCc2ccc(Cl)cc2Cl)n1,77*,0,0,3,-5
CCOc1ccc(NC(=O)CNc2ccc(C)cc2Cl)cc1,91*,3,2,0,-1
Cn1c2ccccc2c2c(C(=O)N3CCN(C(=O)c4ccco4)CC3)cn(C3CCCCC3)c(=O)c21,-25,-1,-61,0,8
Cc1cccc(NC(=O)COc2ccc(Br)cc2C=NO)c1,·,·,4,·,·
CCOC(=O)C1(Nc2nccs2)Sc2ccccc2NC1=O (stereo unspecified),·,-2,-2,0,33*
CON=C(CNC(=O)c1ccccc1Cl)c1ccc(Cl)cc1,·,·,-6,·,·
NNc1nc2c(F)cccc2s1,-9,3,4,0,-1
Cc1nn2c(NCCCN(C)C)c3c(nc2c1-c1ccccc1)CCC3,93*,0,-3,2,1
O=C(NCCCNCCCNC(=O)c1ccc(C=NO)nc1)c1ccc(C=NO)nc1,·,·,3,·,·
CN(C)c1ccc(/C=[N+](\[O-])C(C)(C)C=NO)cc1,·,·,23*,·,·
CCc1ccc(-c2nc(CN3CCC(C(=O)NCc4ccccc4OC)CC3)c(C)o2)cc1,79*,3,1,5,2
COc1ccc(C=NNC(=O)c2cccc(NC(=O)c3ccc(F)cc3)c2)c(C(=O)O)c1OC,·,·,2,·,·
Cc1c(C(=O)NCc2ccccc2)oc2c1C(=O)CCC2,4,1,25*,-1,-1
O=C(Nc1ccc(N=Nc2ccccc2)cc1)c1ccc(Cl)cc1Cl,77*,0,2,-1,0
CC(C(=O)N1CCN(c2ccc(Cl)cc2)CC1)c1ncc(C(F)(F)F)cc1Cl (stereo unspecified),71*,0,4,-3,-1
C(=N\Nc1nc2ccccc2[nH]1)/c1cccc2nccnc12,71*,8,·,15,2
O=C(CC1CCCCC1)OCn1nnc2ccccc2c1=O,82*,-1,2,-1,-4
COc1ccccc1NC(=O)c1nnn(CC(=O)Nc2cccc(SC)c2)c1N,70*,-3,-13,-1,-3
COc1ccccc1/C=C/C=Nn1c(-c2cc(C)[nH]n2)n[nH]c1=S,·,·,9,·,·
O=C/C(=C\Nc1ccc(Cl)cn1)c1nc2cc(Cl)ccc2o1,75*,0,3,2,-5
COc1cc([N+](=O)[O-])cc(C=NN(CCC#N)C(C)=O)c1O,·,·,13,·,·
O=C(NN=Cc1ccccn1)c1cc(-c2ccc(Br)s2)[nH]n1,·,·,3,·,·
Cc1cccc(NC(=O)CN2C(=O)N/C(=C/c3ccc(C)s3)C2=O)c1,92*,4,-1,2,0
CC(=O)CCSc1ncnc2sc(-c3ccccc3)cc12,·,6,5,7,0
O=C(COc1coc(CN2CCc3ccccc32)cc1=O)N1CCCCC1,·,0,0,1,21*
SMILES,CHOP inh,CHOP UPR activ,UCH37 DUB inh,UPR XBP1 act,Fh CTSL1 inh
CC(C)(C)c1ccc(-c2noc(CCC(=O)NCC3CCCO3)n2)cc1 (stereo unspecified),90*,-5,1,-2,0
O=C(/C(=C/O)N=Nc1ccccc1)c1ccc(Cl)cc1,92*,4,2,5,-2
CCN(C(=O)COC(=O)c1ccc([N+](=O)[O-])o1)C1CCCCC1,·,3,21*,0,·
Cc1ccc(CSc2nnc(SCC(=O)NN=C/C=C/c3ccccc3[N+](=O)[O-])s2)cc1,·,·,7,·,·
C=C(C)c1cccc(C(C)(C)NC(=O)Nc2ccc(C)cn2)c1,49,0,4,0,-3
COc1ccc(C(C)=NNC(=O)CNC(=O)COc2ccccc2)c(OC)c1,·,·,1,·,·
Cc1ccc(-n2c(C)cc(C=NNC(=O)c3ccncc3)c2C)c(C)c1,·,·,7,·,·
O=C(Nc1ncc([N+](=O)[O-])s1)c1cccs1,·,1,13,-7,0
CCc1ccc(C=NNC(=O)c2cc(C3CC3)nc3ccccc23)s1,·,·,-3,·,·
CC(C)Cn1c(=O)c(C(=O)Nc2ccccc2S(N)(=O)=O)c(O)c2ccccc21,73*,0,-13,8,-2
Cc1ccc2nc(C)cc(Nc3ccc([N+](=O)[O-])cc3)c2c1,104*,·,1,·,4
COc1ccc(Nc2nc(=O)c3cc([N+](=O)[O-])ccc3s2)cc1,-2,·,2,·,·
Clc1cccc(C2CCN(Cc3nc(COc4ccccc4)no3)C2)c1 (stereo unspecified),4,0,0,1,5
COc1cccc(C=NNc2nnc(C)n2N)c1OCc1ccccc1Cl,·,·,3,·,·
COc1ccc(C(=O)Sc2ccc(C)cc2)cc1OC,24,7,5,3,-3
COc1cc(-c2nnn(CC(=O)N3CCOCC3)n2)cc(OC)c1OC,26,1,4,1,30*
NC(=NOC(=O)c1ccccc1Cl)c1nonc1N,·,·,5,·,·
O=S(=O)(NN=C1CCCc2ccccc21)c1ccccc1,·,·,1,·,·
Cc1ccc(-c2nc3ncccc3o2)cc1NC(=O)c1ccc([N+](=O)[O-])o1,·,9,2,0,10
O=C(CC(=O)NC1CCCCC1)NN=Cc1ccc(Cl)cc1,·,·,27*,·,·
Cc1ccc(Cn2c(=O)n(CCC(=O)NCc3ccc4c(c3)OCO4)c(=O)c3ccccc32)cc1,95*,2,2,0,-1
O=C(NCc1ccc(C=NNC(=O)C(=O)Nc2ccccc2Br)o1)C(=O)Nc1ccccc1,·,·,5,·,·
OC(CNCCC(c1ccccc1)c1ccccc1)COc1ccccc1 (stereo unspecified),74*,-2,2,2,0
COc1ccc(OC)c(C=NN(C)c2ccccc2)c1,·,·,1,·,·

# Compound activity: PubChem BioAssay, several laboratories
